{"source": "ChEMBL document CHEMBL4024709", "about": "“Synthesis and biological evaluation of hypoxia-activated prodrugs of SN-38” (Eur J Med Chem, 2017)", "key": {"HT-29 [1]": {"system": "HT-29", "test": "Selectivity ratio of IC50 for human HT-29 cells under normoxic condition to IC50 for human HT-29 cells under hypoxic condition"}, "HT-29 [2]": {"system": "HT-29", "test": "Cytotoxicity against human HT-29 cells pretreated for 24 hrs under normoxic condition followed by compound washout measured after 72 hrs by MTT assay", "format": "cell-based", "summary_of_the_method": "(§1)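 HT29 in McCoy's 5A, H460 in RPMI 1640, each with 10% FBS and 1% pen-strep, 37 °C, 5% CO2. Seeded and grown 24 h, then exposed for 24 h to serial dilutions (DMSO ≤0.1% final) in hypoxia (94% N2/5% CO2/1% O2 chamber) or air.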"}, "NCI-H460 [3]": {"system": "NCI-H460", "test": "Cytotoxicity against human NCI-H460 cells pretreated for 24 hrs under hypoxic condition followed by compound washout measured after 72 hrs by MTT assay", "format": "functional, cell-based", "summary_of_the_method": "as §1"}, "HT-29 [4]": {"system": "HT-29", "test": "Cytotoxicity against human HT-29 cells pretreated for 24 hrs under hypoxic condition followed by compound washout measured after 72 hrs by MTT assay", "format": "functional, cell-based", "summary_of_the_method": "as §1"}, "NCI-H460 [5]": {"system": "NCI-H460", "test": "Selectivity ratio of IC50 for human NCI-H460 cells under normoxic condition to IC50 for human NCI-H460 cells under hypoxic condition"}, "NCI-H460 [6]": {"system": "NCI-H460", "test": "Cytotoxicity against human NCI-H460 cells pretreated for 24 hrs under normoxic condition followed by compound washout measured after 72 hrs by MTT assay", "format": "cell-based", "summary_of_the_method": "as §1"}, "[7]": {"test": "Stability of the compound in mouse liver microsomes assessed as compound remaining at 5 uM after 6 hrs in absence of NADPH by HPLC method", "format": "ADME, microsome", "details": "read-out: Stability", "summary_of_the_method": "(§2)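 Final mix: 5 µM compound, mouse liver microsomes 1 mg/mL, 5 mM MgCl2, ±1 mM NADPH, in 10 mM PBS pH 7.4 at 37 °C. Preincubated, then started by adding microsomes. Samples at 0–6 h quenched with cold methanol and centrifuged. Supernatant run on C18 HPLC (5–95% CH3CN/0.1% TFA, 373 nm); percent remaining at 6 h.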"}, "[8]": {"test": "Stability of the compound in phosphate buffered saline assessed as compound remaining at 5 uM after 48 hrs by HPLC method", "format": "physicochemical", "details": "read-out: Stability", "summary_of_the_method": "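Compound held in 10 mM PBS pH 7.4 at 37 °C for 48 h; percent remaining measured.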"}, "[9]": {"test": "Stability of the compound in mouse liver microsomes assessed as compound remaining at 5 uM after 6 hrs in presence of NADPH by HPLC method", "format": "ADME, microsome", "details": "read-out: Stability", "summary_of_the_method": "as §2"}}}
{"smiles": "CCc1c2c(nc3ccc(O)cc13)-c1cc3c(c(=O)n1C2)COC(=O)[C@]3(O)CC", "note": "[7-ETHYL-10-HYDROXYCAMPTOTHECIN]", "values": [{"measurement": "Ratio IC50", "setting": "HT-29 [1]", "result": 0.74}, {"measurement": "IC50", "setting": "HT-29 [2]", "result": 2.74, "unit": "µM"}, {"measurement": "IC50", "setting": "NCI-H460 [3]", "result": 0.06, "unit": "µM"}, {"measurement": "IC50", "setting": "HT-29 [4]", "result": 3.71, "unit": "µM"}, {"measurement": "Ratio IC50", "setting": "NCI-H460 [5]", "result": 0.83}, {"measurement": "IC50", "setting": "NCI-H460 [6]", "result": 0.05, "unit": "µM"}]}
{"smiles": "CCc1c2c(nc3ccc(OCc4cnc([N+](=O)[O-])n4C)cc13)-c1cc3c(c(=O)n1C2)COC(=O)[C@]3(O)CC", "values": [{"measurement": "Ratio IC50", "setting": "HT-29 [1]", "result": 3.82}, {"measurement": "IC50", "setting": "HT-29 [2]", "result": 14.9, "unit": "µM"}, {"measurement": "IC50", "setting": "NCI-H460 [3]", "result": 0.14, "unit": "µM"}, {"measurement": "remaining at 6 h, 5 µM", "setting": "[7]", "result": 94, "unit": "%"}, {"measurement": "IC50", "setting": "HT-29 [4]", "result": 3.89, "unit": "µM"}, {"measurement": "remaining at 48 h, 5 µM", "setting": "[8]", "result": 100, "unit": "%"}, {"measurement": "Ratio IC50", "setting": "NCI-H460 [5]", "result": 3.71}, {"measurement": "IC50", "setting": "NCI-H460 [6]", "result": 0.52, "unit": "µM"}, {"measurement": "remaining at 6 h, 5 µM", "setting": "[9]", "result": 72, "unit": "%"}]}
{"smiles": "CCc1c2c(nc3ccc(OC(=O)N(C)CCN(C)C(=O)OCc4cnc([N+](=O)[O-])n4C)cc13)-c1cc3c(c(=O)n1C2)COC(=O)[C@]3(O)CC", "values": [{"measurement": "Ratio IC50", "setting": "HT-29 [1]", "result": ">1.32"}, {"measurement": "IC50", "setting": "HT-29 [2]", "result": "> 100", "unit": "µM"}, {"measurement": "IC50", "setting": "NCI-H460 [3]", "result": 7.56, "unit": "µM"}, {"measurement": "remaining at 6 h, 5 µM", "setting": "[7]", "result": 92, "unit": "%"}, {"measurement": "IC50", "setting": "HT-29 [4]", "result": 75.9, "unit": "µM"}, {"measurement": "remaining at 48 h, 5 µM", "setting": "[8]", "result": 99, "unit": "%"}, {"measurement": "Ratio IC50", "setting": "NCI-H460 [5]", "result": 1.09}, {"measurement": "IC50", "setting": "NCI-H460 [6]", "result": 8.27, "unit": "µM"}, {"measurement": "remaining at 6 h, 5 µM", "setting": "[9]", "result": 13, "unit": "%"}]}
{"smiles": "Cn1c(COP(=O)(NCCBr)NCCBr)cnc1[N+](=O)[O-]", "note": "[EVOFOSFAMIDE]", "values": [{"measurement": "Ratio IC50", "setting": "HT-29 [1]", "result": ">2.02"}, {"measurement": "IC50", "setting": "HT-29 [2]", "result": "> 100", "unit": "µM"}, {"measurement": "IC50", "setting": "NCI-H460 [3]", "result": 9.08, "unit": "µM"}, {"measurement": "IC50", "setting": "HT-29 [4]", "result": 49.5, "unit": "µM"}, {"measurement": "Ratio IC50", "setting": "NCI-H460 [5]", "result": 5.61}, {"measurement": "IC50", "setting": "NCI-H460 [6]", "result": 51, "unit": "µM"}]}
